The entries come from a sample that favours hits as a whole.
Jurkat NFkB inh = lowers PMA/ionomycin-induced NF-kB signal in Jurkat cells; 330,000 tested, 0.53% active; PMA/ionomycin-induced NF-kB luciferase reporter, luminescence; inhibition, % at 4 µM; AID 435003; in the data active = inhibition above about 50%
UPR CHOP act = apoptotic UPR (CHOP) activation; CHO-CHOP luciferase reporter, luminescence; percent of tunicamycin response over DMSO baseline; activation, % at 10 µM; 330,000 tested, 0.34% active; AID 449763;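 active = at 10 µM dose, activation of 40% or more, normalized to positive control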;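 note: 100% = tunicamycin at 10 µg/mL and 0% = DMSO alone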
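Test system: CHO CHOP reporter cells. Input: 500 CHO-CHOP cells per well. Medium: F12 with 10% FBS. Technique: luciferase luminescence. Measure: percent activation relative to tunicamycin control. Dosing: 10 µM compound, 0.5% DMSO. Timing: 16-18 h cell attachment, then 6 h compound exposure, 37 °C.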
CHOP inh = inhibitors of CHOP induction in ER stress response; CHO-K1 CHOP-promoter luciferase, tunicamycin-induced, 15-18 h; inhibition, % at 10 µM; 220,000 tested, 3.8% active; AID 2732;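 active = compounds that reduced the stress-induced luciferase reporter signal by more than about 70% of percent inhibition, limit read from the data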;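 note: 0% = tunicamycin plus vehicle and 100% = wells without tunicamycin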
UPR XBP1 act = adaptive UPR (XBP1) activation; CHO-XBP1 luciferase reporter, IRE1-XBP1 UPR activation, luminescence; percent of tunicamycin response, DMSO as zero; activation, % at 20 µM; 330,000 tested, 0.33% active; AID 463104;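 active = versus positive control, 20 µM dose yields 30% or more activation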;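 note: 100% = tunicamycin at 10 µg/mL and 0% = DMSO only wells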
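Material – CHO cell line with stable XBP1 luciferase reporter · Buffer or medium – F12 plus 10% FBS · Compound – single point, 20 µM final compound, 1% DMSO · Schedule – 16-18 h cell attachment at 37 °C, then 6 h compound exposure · Signal – Steady-Glo luminescence read · Benchmarks – high control tunicamycin 10 µg/mL final, low control DMSO vehicle only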
697 NFkB inh = lowers PMA/ionomycin-induced NF-kB signal in 697 B cells | 330,000 tested, 0.33% active | 697 B-cell NF-kB luciferase reporter, 16 h | inhibition, % at 4 µM; in the data active = inhibition above about 35%
Active calls of the source: *.

What do the screens show for `Cn1c(CN2CCN(S(C)(=O)=O)CC2)nc2cc([N+](=O)[O-])ccc21`?
Jurkat NFkB inh: -6.4; UPR CHOP act: 1.8; UPR XBP1 act: -2.7; 697 NFkB inh: 16.0

Results for Cc1cccc(NC(=S)N(CCc2nc3cc(C)c(C)cc3[nH]2)Cc2cccnc2)c1 ?
Jurkat NFkB inh: -10.5; UPR CHOP act: 2.0; CHOP inh: 80.3*; UPR XBP1 act: 3.7; 697 NFkB inh: 28.0

How did Cc1ccccc1NC(=O)c1cc(N)ccc1N1CCCCC1 do in these assays?
Jurkat NFkB inh: 8.1; UPR CHOP act: 0.3; CHOP inh: 0.2; UPR XBP1 act: -0.1; 697 NFkB inh: 22.2

How did CCOC(=O)C1CCCN(S(=O)(=O)c2ccc(NC(C)=O)cc2)C1 (centres undefined) do in these assays?
Jurkat NFkB inh: 23.7; UPR CHOP act: -0.6; CHOP inh: 9.6; UPR XBP1 act: 0.9; 697 NFkB inh: -3.0

How did Nc1ccc2nc(-c3ccc(N)c(Cl)c3)[nH]c2c1 do in these assays?
Jurkat NFkB inh: -4.9; UPR CHOP act: 3.4; CHOP inh: 14.7; UPR XBP1 act: 1.9; 697 NFkB inh: -240.8

What do the screens show for `c1ccc(Nc2nc3ccccc3o2)cc1`?
Jurkat NFkB inh: -134.2; UPR CHOP act: 4.4; CHOP inh: -12.5; UPR XBP1 act: 3.9; 697 NFkB inh: -119.1

What do the screens show for `CCCCOCCCNc1ncnc2c1[nH]c1ccccc12`?
Jurkat NFkB inh: 38.8; UPR CHOP act: 8.3; CHOP inh: 84.7*; UPR XBP1 act: 0.4; 697 NFkB inh: 29.3

How did Cc1ccccc1Cc1ccc(Cl)nn1 do in these assays?
Jurkat NFkB inh: -5.1; UPR CHOP act: -1.7; CHOP inh: 6.1; UPR XBP1 act: -1.8; 697 NFkB inh: -1.0

What do the screens show for `CN(C)S(=O)(=O)c1ccc(N2CCCC2)c(C(=O)NNC(=O)c2ccccc2)c1`?
Jurkat NFkB inh: 3.6; UPR CHOP act: 1.4; UPR XBP1 act: -1.7; 697 NFkB inh: 21.2

How did NCCCCN do in these assays?
CHOP inh: -19.1

What do the screens show for `Cn1c(=O)oc2cc(S(=O)(=O)N3CCC(C(=O)NCc4ccccc4)CC3)ccc21`?
Jurkat NFkB inh: -4.6; UPR CHOP act: 0.1; UPR XBP1 act: -2.5; 697 NFkB inh: 21.2

Results for COCCn1c(SCc2ccc(Cl)cc2)nc2c1c(=O)[nH]c(=O)n2C ?
Jurkat NFkB inh: -6.6; UPR CHOP act: 0.6; UPR XBP1 act: 5.8; 697 NFkB inh: -43.5

What do the screens show for `Cc1cc(Br)ccc1NC(=O)CN1C(=O)C2C3CC(c4ccccc4)C(C3)C2C1=O` (centres undefined)?
Jurkat NFkB inh: 10.5; UPR CHOP act: 1.9; CHOP inh: 84.6*; UPR XBP1 act: 2.5; 697 NFkB inh: 1.9

Results for COc1cccc(NC(=O)CSc2nc3n[nH]c(C)c3c(=N)n2-c2cccc(OC)c2)c1 ?
Jurkat NFkB inh: 3.5; UPR CHOP act: -1.0; CHOP inh: 66.8; UPR XBP1 act: 7.0; 697 NFkB inh: 1.7

Results for O=C(/C=C/c1ccccc1)NC(NC(=S)Nc1ccc(Cl)cc1Cl)C(Cl)(Cl)Cl (centres undefined) ?
Jurkat NFkB inh: 0.5; UPR CHOP act: 31.5; CHOP inh: 80.9*; UPR XBP1 act: 6.4; 697 NFkB inh: 9.0

How did COc1ccc(/C=N/NC(=O)c2ccc(Cl)cc2)cc1Cn1cc(Cl)cn1 do in these assays?
Jurkat NFkB inh: -4.3; UPR CHOP act: 1.5; CHOP inh: 85.7*; UPR XBP1 act: -3.5; 697 NFkB inh: -2.1

Results for CCOC(=O)N1CCN(c2nc(-c3ccc(F)cc3)cs2)CC1 ?
Jurkat NFkB inh: -15.3; UPR CHOP act: 1.7; CHOP inh: 78.4*; UPR XBP1 act: 4.0; 697 NFkB inh: -9.0

What do the screens show for `O=C(c1ccc(Cl)c(Cl)c1)N(Cc1ccco1)c1ccc(O)cc1`?
Jurkat NFkB inh: 3.2; UPR CHOP act: -0.7; CHOP inh: 87.3*; UPR XBP1 act: -2.1; 697 NFkB inh: 22.5

Results for CCOC(=O)c1nnn(-c2nonc2N)c1CN(C)Cc1ccccc1 ?
Jurkat NFkB inh: -4.3; UPR CHOP act: 0.4; CHOP inh: 81.3*; UPR XBP1 act: -1.8; 697 NFkB inh: 6.6

What do the screens show for `CC(=O)c1ccc(-c2ccc(C(=O)NC3CC(C)(C)NC(C)(C)C3)o2)cc1`?
Jurkat NFkB inh: -12.6; UPR CHOP act: 0.3; UPR XBP1 act: 1.0; 697 NFkB inh: 8.3

Screens deposited in PubChem by several laboratories.
